Screens: PubChem, The Scripps Research Institute Molecular Screening Center
Sampled rows, rich in hits. Any-hit rate of the full collection: about 4.6%.
TAAR1 ag – agonists of human TAAR1; Q96RJ0; AID 624467; 360,000 compounds, 0.99% hits; CHO RD-HGA16 TAAR1, Fluo-8 calcium fluorescence; vehicle wells 0%, saturating PEA agonist 100%; activation, % at 3 µM;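 active = activation above the mean activation of all test compounds in the run plus 3 SD, cut at about 38% in these data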
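Benchmarks: low control DMSO, high control PEA (EC100); System: CHO RD-HGA16 cells carrying human TAAR1 plus Gα16; Detection: Fluo-8 fluorescence, 5 s baseline then 140 s kinetic read; Schedule: 17-24 h plating, Fluo-8 75 min 37 °C, 30 min RT; Read-out basis: % activation from peak over basal fluorescence ratio, DMSO-to-PEA scaled.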
GPR7 antag – human neuropeptides B/W receptor 1 antagonism. P48145. GPR7-expressing cells, fluorescence antagonist assay. inhibition, % at 4.4 µM. 290,000 compounds, 1.1% hits; in the data active = inhibition above about 16%, passing the limit was not always enough;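 note: cells stimulated with the agonist NPW; 0% = agonist with vehicle and 100% = vehicle without agonist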
Target sequence (P48145 whole entry, looked up): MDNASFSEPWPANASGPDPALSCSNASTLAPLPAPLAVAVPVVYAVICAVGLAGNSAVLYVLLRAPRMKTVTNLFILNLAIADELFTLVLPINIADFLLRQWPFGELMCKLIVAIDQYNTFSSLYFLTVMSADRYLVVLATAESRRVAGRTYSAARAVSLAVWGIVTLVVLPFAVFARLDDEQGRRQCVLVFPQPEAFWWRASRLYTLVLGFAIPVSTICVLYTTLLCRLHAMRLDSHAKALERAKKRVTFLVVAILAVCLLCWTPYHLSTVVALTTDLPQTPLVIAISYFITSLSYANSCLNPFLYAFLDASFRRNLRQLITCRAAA
CHO parental Ca – signal in parental CHO cells, OX1R antagonist counter-screen | 330,000 compounds, 0.63% hits | inhibition, % at 5.6 µM | parental CHO-K1, ATP-induced calcium, Fluo-8 fluorescence;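 active = inhibition above that plate's mean sample inhibition plus 3 SD, cut at about 26% in these data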;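 note: 0% = ATP-challenged DMSO wells and 100% = DMSO wells without ATP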
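Measured by: calcium-sensitive Fluo-8 fluorescence / Test system: CHO parental line / Controls: ATP-challenged DMSO wells low, unchallenged DMSO wells high / Measure: % inhibition / Compound: single nominal dose of 5.6 µM per compound / Replicates: single well per compound, no replicates / Reagent: ATP as calcium-mobilizing challenge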
OX1R antag-1 – blocks the human orexin 1 receptor; AID 485270; OX1R-expressing cells, FRET antagonist read-out; inhibition, % at 6.6 µM; 330,000 compounds, 1.8% hits; in the data active = inhibition mostly above about 38%, no sharp cut-off; inactive = mostly below about 40%;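 note: 0% = agonist challenge alone and 100% = reference antagonist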
TAAR1 antagonist – human TAAR1 antagonism; CHO RD-HGA16 TAAR1, Fluo-8 calcium fluorescence, antagonist; inhibition, % at 3 µM; 360,000 compounds, 1.5% hits; AID 624466;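 active = inhibition above a per-plate cutoff, the mean inhibition of test compounds on that plate plus 3 SD, cut at about 49% in these data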;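 note: 0% = DMSO plus EC80 beta-PEA response and 100% = DMSO alone without agonist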
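Test system – hTAAR1-expressing CHO RD-HGA16 cells, Gα16-coupled · Reagent – β-PEA at EC80 concentration, post-compound challenge · Compound dosing – 3 µM, single point · Timing – 140 s kinetic read after compound, 140 s after agonist · Detection – Fluo-8 intracellular calcium dye fluorescence, real-time kinetic reads · Control set – DMSO and EC80 PEA controls · Repeats – n of 1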
OX1R antag-2 – antagonists of human orexin 1 receptor. O43613. 330,000 compounds, 0.43% hits. CHO/OX1R cells, Fluo-8 calcium fluorescence, orexin A. inhibition, % at 5 µM;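 active = inhibition above its plate's threshold, mean inhibition of all tested compounds on the plate plus 3 SD, cut at about 37% in these data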;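 note: 0% = orexin A challenge wells and 100% = SB-334867-A antagonist wells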
nonsel antag count – counter-screen for TAAR1 antagonists: nonselective antagonists; shares compounds with TAAR1 antagonist; counterscreen cell line, calcium fluorescence, antagonist mode; inhibition, % at 3 µM; 2,400 compounds, 77% hits; AID 651780; in the data active = inhibition above about 22%;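 note: CHO-Ga16 host cells stimulated with ATP at an EC80 level; 0% = agonist EC80 plus vehicle and 100% = vehicle without agonist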
TAAR1 antag conf – human TAAR1 antagonism, confirmed | inhibition, % at 3 µM | TAAR1-expressing cells, fluorescence antagonist read-out | 2,400 compounds, 40% hits | shares compounds with TAAR1 antagonist; in the data active = inhibition above about 49%;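 note: CHO-Ga16 host cells challenged with agonist PEA near its EC80; 0% = agonist at EC80 plus vehicle and 100% = vehicle with no agonist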
Ga16 ag counter – counter-screen for TAAR1 antagonists: nonselective Ga16 agonists; Ga16-expressing cells, calcium fluorescence, agonist counterscreen; shares compounds with TAAR1 antagonist; AID 651953; activation, % at 3 µM; 2,400 compounds, 18% hits; in the data active = activation above about 12%;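 note: 0% = vehicle wells and 100% = saturating stimulus response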
TAAR1 ag counter – activates human TAAR1 in antagonist counter-screen | 2,400 compounds, 2% hits | shares compounds with TAAR1 antagonist | activation, % at 3 µM | hTAAR1 cell line, fluorescence activation, agonist mode; in the data active = activation above about 37%;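 note: CHO cells stably expressing TAAR1 with calcium dye readout; 0% = DMSO vehicle and 100% = full agonist response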
* marks the source's active call; other numbers are inactive results; . = no result given.

SMILES | TAAR1 ag | GPR7 antag | CHO parental Ca | OX1R antag-1 | TAAR1 antagonist | OX1R antag-2 | nonsel antag count | TAAR1 antag conf | Ga16 ag counter | TAAR1 ag counter
CCOc1cc(C(=O)NCc2ccc(F)cc2)ccc1OCC(=O)N1CCCCC1 | 14.0 | . | -12.0 | 5.7 | -12.2 | -14.6 | . | . | . | .
COc1ccc(-c2nc(C#N)c(NCc3ccccc3Cl)o2)cc1 | 16.3 | -13.5 | -7.9 | 13.8 | 52.6* | -13.0 | 3.6 | 7.1 | 1.4 | 6.2
Cc1coc(NC(=O)CSc2nc(-c3ccc(Cl)cc3)cc(C(F)(F)F)c2C#N)n1 | . | -8.8 | -11.7 | 7.7 | . | -19.8 | 7.8 | . | 1.2 | .
COc1cccc(N2CCN(C(=O)CC(C)(C)CC3=NS(=O)(=O)c4ccccc4N3)CC2)c1 | 16.5 | -6.4 | 15.1 | 12.4 | 71.6* | -1.2 | 35.9* | 58.6* | 13.6* | 15.7
COC(=O)c1oc2c(c1C)C1(CCC2)SCCS1 | 12.2 | 0.2 | -13.9 | 22.4 | 95.3* | -15.4 | -0.7 | 82.5* | 6.0 | 0.5
O=C(c1cccnc1)N1C2C=CC(C2)C1(C(F)(F)F)C(F)(F)F (centres undefined) | 3.4 | -3.4 | -2.2 | 5.2 | 0.5 | 6.3 | . | . | . | .
COC(=O)N/N=C/c1sc(N2CCCCC2)nc1-c1cccs1 | -2.8 | 2.3 | -12.4 | 29.7 | 6.2 | -18.8 | . | . | . | .
COc1ccc([N+](=O)[O-])cc1C(=O)C(=O)c1ccccc1 | 0.6 | -0.2 | -9.7 | 12.3 | -11.9 | -29.9 | . | . | . | .
CCOC(=O)C(C)/C(C)=N/NC(=O)CCC(=O)Nc1cc(C)ccc1C (centres undefined) | 7.9 | -0.3 | -6.7 | 3.0 | 9.2 | -24.4 | . | . | . | .
O=C(NC[C@H]1CCCO1)c1cccc2c1C(=O)c1ccc(-c3ccc(F)cc3OCc3ccccc3)cc1S2(=O)=O | 19.4 | . | -3.5 | 16.2 | 68.7* | 7.0 | 37.0* | 51.3* | 8.3 | 7.8
O=C(NCc1ccc(F)cc1)C1CCN(S(=O)(=O)c2ccc(N3CCCC3=O)cc2)CC1 | 2.3 | . | . | . | -2.9 | . | . | . | . | .
COCc1cc(C)nc(Oc2ccccc2)c1C#N | -1.9 | -0.6 | 0.3 | 8.7 | -4.7 | -14.7 | . | . | . | .
CCOC(=O)c1ccc(NC(=O)CSc2nnc(CNC(=O)c3c(F)cccc3Cl)o2)cc1 | 11.4 | 6.5 | -12.1 | 23.6 | 9.2 | -2.7 | . | . | . | .
CSc1nc2nccc(-c3ccc4c(c3)OCO4)n2n1 | 0.8 | -10.1 | -1.6 | 12.3 | -33.3 | 9.9 | . | . | . | .
CCOc1ccc(C(CC(=O)O)NC(=O)C(c2ccccc2)c2ccccc2)cc1OC (centres undefined) | -0.4 | . | -8.6 | 7.5 | 62.6* | -3.7 | -1.9 | -4.7 | 4.1 | 1.2
COc1ccc(-n2nnnc2SCc2nc3ccccc3s2)cc1 | 1.9 | 1.0 | 4.3 | 25.2 | 14.9 | -15.0 | . | . | . | .
Cc1ccccc1CN1CCN(C(=O)c2cc(-c3ccncc3)nc3ccccc23)CC1 | 11.9 | 1.2 | -24.7 | 15.9 | 71.1* | -31.9 | 34.7* | 46.2 | 9.1 | 8.7
O=C1c2ccccc2C(Nc2ccc3c(c2)OCCO3)N1Cc1ccc2c(c1)OCO2 (centres undefined) | 0.0 | 9.2 | -1.5 | 17.8 | 63.1* | -7.7 | 15.6 | 29.3 | 7.1 | 14.9
CC(=O)N(C)c1ccc(NC(=O)Nc2ccc(C)cc2)cc1 | 25.8 | -6.4 | -4.6 | 14.0 | 57.4* | -8.4 | 19.0 | 44.3 | 10.3 | 19.6
CCOC(=O)C1CCCN(C(=O)c2cc(Nc3ccc(OC)cc3)nc3ccccc23)C1 (centres undefined) | 12.3 | 1.9 | -27.8 | 18.4 | 48.8* | -31.2 | 28.8* | 45.1 | 7.5 | 4.6
